Test results: ChEMBL document CHEMBL3421600, “Hupehenols A-E, selective 11β-hydroxysteroid dehydrogenase type 1 (11β-HSD1) inhibitors from Viburnum hupehense” (J Nat Prod, 2015)

Key:
[1] = biological target: 11-beta-hydroxysteroid dehydrogenase 1 (Mus musculus, UniProt P50172); test: Inhibition of mouse 11beta-HSD1 overexpressed in microsomal fraction of HEK293 cells assessed as formation of [3H]-cortisol from [3H]-cortisone by scintillation proximity assay in presence of NADPH; format: cell-based
Chain of 11-beta-hydroxysteroid dehydrogenase 1 (Mus musculus, UniProt P50172) (P50172 whole entry): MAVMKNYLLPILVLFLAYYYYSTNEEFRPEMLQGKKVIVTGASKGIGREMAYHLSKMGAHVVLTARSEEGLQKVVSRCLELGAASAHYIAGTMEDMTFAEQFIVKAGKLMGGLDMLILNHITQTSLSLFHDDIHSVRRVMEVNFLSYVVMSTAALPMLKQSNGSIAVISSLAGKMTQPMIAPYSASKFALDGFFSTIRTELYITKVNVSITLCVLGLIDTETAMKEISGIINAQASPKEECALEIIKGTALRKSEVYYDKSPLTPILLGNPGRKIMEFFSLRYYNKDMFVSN
Procedure, shortened: (§1)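 Full-length human or murine 11β-HSD1 cDNA cloned into pcDNA3 and stably transfected into HEK-293 cells, selected with G418 (700 μg/mL). Microsomal fraction used as enzyme source. Microsomes incubated with NADPH, [3H]cortisone and compound. [3H]cortisol product captured by monoclonal antibody on protein A-coated SPA beads and read by scintillation proximity. IC50 reported.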

[2] = biological target: T1, 11-beta-hydroxysteroid dehydrogenase type 2 (Mus musculus, UniProt P51661); test: Inhibition of mouse 11beta-HSD2 overexpressed in microsomal fraction of HEK293 cells using [3H]-cortisol as substrate by scintillation proximity assay in presence of NAD+
T1 sequence (P51661 whole entry): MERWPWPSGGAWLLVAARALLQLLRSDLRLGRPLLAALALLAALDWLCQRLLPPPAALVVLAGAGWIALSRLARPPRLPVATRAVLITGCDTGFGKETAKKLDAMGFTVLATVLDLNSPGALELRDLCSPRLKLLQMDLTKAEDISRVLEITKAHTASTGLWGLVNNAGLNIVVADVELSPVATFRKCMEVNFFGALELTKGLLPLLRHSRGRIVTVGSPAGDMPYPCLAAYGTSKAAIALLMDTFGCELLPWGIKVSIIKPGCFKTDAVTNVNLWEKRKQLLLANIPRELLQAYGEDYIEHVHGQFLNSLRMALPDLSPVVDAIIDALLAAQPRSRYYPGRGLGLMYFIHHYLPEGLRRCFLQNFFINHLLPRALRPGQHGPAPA
Procedure, shortened: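 Enzyme was murine 11β-HSD2 full-length cDNA in pcDNA3, stably expressed in HEK-293 cells selected with G418 (700 μg/mL). Microsomes from these cells were incubated with [3H]cortisol, NAD+ and compound. Activity was read by scintillation proximity assay and IC50 reported.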

[3] = biological target: 11-beta-hydroxysteroid dehydrogenase 1 (Homo sapiens, UniProt P28845); test: Inhibition of human 11beta-HSD1 overexpressed in microsomal fraction of HEK293 cells assessed as formation of [3H]-cortisol from [3H]-cortisone by scintillation proximity assay in presence of NADPH; format: cell-based; procedure, shortened: as §1
Chain of 11-beta-hydroxysteroid dehydrogenase 1 (Homo sapiens, UniProt P28845) (P28845 whole entry): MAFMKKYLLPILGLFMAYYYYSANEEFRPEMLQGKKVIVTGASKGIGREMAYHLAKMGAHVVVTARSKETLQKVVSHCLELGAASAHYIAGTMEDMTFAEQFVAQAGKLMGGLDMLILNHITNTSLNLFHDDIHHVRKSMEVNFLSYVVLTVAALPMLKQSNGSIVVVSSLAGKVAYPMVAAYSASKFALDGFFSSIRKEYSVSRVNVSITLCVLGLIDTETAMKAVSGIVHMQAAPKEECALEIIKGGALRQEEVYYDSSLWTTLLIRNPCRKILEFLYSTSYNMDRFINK

[4] = biological target: T2, 11-beta-hydroxysteroid dehydrogenase type 2 (Homo sapiens, UniProt P80365); test: Inhibition of human 11beta-HSD2 overexpressed in microsomal fraction of HEK293 cells using [3H]-cortisol as substrate by scintillation proximity assay in presence of NAD+
T2 sequence (P80365 whole entry): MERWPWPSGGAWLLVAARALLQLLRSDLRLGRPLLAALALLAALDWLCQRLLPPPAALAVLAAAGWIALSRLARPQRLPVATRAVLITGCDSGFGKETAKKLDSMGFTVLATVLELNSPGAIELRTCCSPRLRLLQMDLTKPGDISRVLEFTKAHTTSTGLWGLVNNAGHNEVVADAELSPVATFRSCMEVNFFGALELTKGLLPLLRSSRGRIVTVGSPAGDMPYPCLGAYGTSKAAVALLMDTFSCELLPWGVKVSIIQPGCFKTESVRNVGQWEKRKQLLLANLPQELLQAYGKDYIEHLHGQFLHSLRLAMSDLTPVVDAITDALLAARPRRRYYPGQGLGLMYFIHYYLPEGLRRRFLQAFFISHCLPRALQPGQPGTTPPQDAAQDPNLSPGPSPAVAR

| Compound | IC50 [1] | IC50 [2] | IC50 [3] | IC50 [4] |
| --- | --- | --- | --- | --- |
| CO[C@@H]1CC(=O)[C@]2(C)[C@@H]1[C@H](O)C[C@@H]1[C@@]3(C)CC[C@H](O)C(C)(C)[C@@H]3CC[C@]12C | 2.8 µM | 292 µM | 194 nM | – |
| CC(=O)O[C@@H]1C[C@@H]2[C@@]3(C)CC[C@H](O)C(C)(C)[C@@H]3CC[C@@]2(C)[C@]2(C)C(=O)C[C@@H](O)[C@@H]12 | 4.7 µM | > 1000 µM | 75.5 nM | – |
| CC1(C)[C@@H](O)CC[C@]2(C)[C@H]3C[C@@H](O)[C@@H]4C=CC(=O)[C@@]4(C)[C@]3(C)CC[C@@H]12 | 2.9 µM | > 1000 µM | 395 nM | 284 µM |

The remaining lines, values ahead:

| IC50 [1] | IC50 [2] | IC50 [3] | IC50 [4] | Compound |
| --- | --- | --- | --- | --- |
| 3.3 µM | 155 µM | 15.3 nM | – | CO[C@@H]1CC(=O)[C@]2(C)[C@@H]1[C@H](OC(C)=O)C[C@@H]1[C@@]3(C)CC[C@H](O)C(C)(C)[C@@H]3CC[C@]12C |
| 7.2 µM | 217 µM | 34.1 nM | – | CC(=O)O[C@@H]1C[C@@H]2[C@@]3(C)CC[C@H](O)C(C)(C)[C@@H]3CC[C@@]2(C)[C@]2(C)C(=O)C=C[C@@H]12 |
